Assay type in all cases: functional
Assay [1] is described as follows: Antioxidant activity assessed as inhibition of hydroxyl radical production at 1 mM after 5 mins by ESR spectrophotometry. Summed up:
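Hydroxyl radical generated in N,N-dimethylformamide with NaOH (3 mM final), DMPO spin trap (30 mM final) and 30% hydrogen peroxide. Compounds at 1 mM final. EPR spectrum recorded after 5 min of reaction, with % scavenging derived from it.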

Another assay deals with Trypanosoma cruzi. Put plainly: Antitrypanosomal activity against trypomastigote stage of Trypanosoma cruzi Dm28c at 10 umol/L after 24 hrs by MTT assay. The method, boiled down: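 Parasites at 10⁷ per mL exposed to compound in DMSO ([…] final as printed, DMSO below 0.1% v/v) for 24 h at 37 °C. Nifurtimox served as positive control. Colorimetric read-out of viable parasites by absorbance at 570 nm.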
(In general: Tetrazolium assays rely on reduction of a dye to a coloured formazan, in cell work by metabolically active cells.)

A short description of assay [2]: Antioxidant activity against APPH radical assessed as trolox equivalent incubated for 15 mins prior to APPH addition measured every 1 min by 120 mins by fluorescein-based ORAC method. The method, boiled down:
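Peroxyl-radical scavenging by ORAC-FL. Fluorescein (40 nM final) and compound in methanol (0.3–2 M range, as printed) in 75 mM sodium phosphate buffer pH 7.4. Preincubated 15 min at 37 °C, then AAPH (18 mM final) added. Fluorescence read at ex 485/em 528 nm every 1 min for 120 min. Area under the decay curve calculated, expressed relative to trolox. Means SD.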

Each structure is given as a SMILES string. Activity calls are given as the source filed them. The calls are words filed in the database; no cut-off is given here.

The inhibition is the change of the read-out against control, counted positive when it falls. In the case of `O=c1oc2ccccc2c(O)c1-c1ccccc1`, the inhibition in assay [1] turned out to be 45.1%. In addition, the Activity came out at 21.1% with Trypanosoma cruzi and 4.4 equiv in assay [2].
The corresponding values for `Cc1ccc(-c2c(O)c3ccccc3oc2=O)cc1` are 34.6%, 16.7% and 6.5 equiv.
In turn, `CC1CS(=O)(=O)CCN1/N=C/c1ccc([N+](=O)[O-])o1` (centres undefined) [NIFURTIMOX] came in with an Activity in the assay on Trypanosoma cruzi of 52.5%.
As for `COc1ccc(-c2c(O)c3ccccc3oc2=O)cc1`, the inhibition in assay [1] was 46.3%. The Activity turned out to be 1.6% in the assay on Trypanosoma cruzi and 5.7 equiv in assay [2].
On to `O=c1oc2ccccc2c(O)c1-c1ccc(Cl)cc1`, for which the inhibition in assay [1] was 31.3%. Moreover, the Activity in the assay with Trypanosoma cruzi was 30.7%; in assay [2], 3.9 equiv.
The corresponding values for `O=c1oc2ccc(Cl)cc2c(O)c1-c1cccc(O)c1` are 100%, “inactive” and 7.7 equiv.
Consider `O=c1c(O)c(-c2ccc(O)c(O)c2)oc2cc(O)cc(O)c12`, for which the Activity in assay [2] is 7.28 equiv.
`Oc1cc(O)c2c(c1)OC(c1ccc(O)c(O)c1)C(O)C2` (centres undefined): in assay [2], the Activity amounted to 6.76 equiv.
For the molecule `O=c1oc2ccccc2c(O)c1-c1cccc(O)c1`, the inhibition in assay [1] came to 40.2%. In addition, the results for the Activity (in the assay on Trypanosoma cruzi; in assay [2]) were 3.9% and 4.9 equiv, respectively.
The corresponding values for `O=c1cc(O)c2ccccc2o1` are 61.9%, “inactive” and 4.2 equiv.

The values are drawn from ChEMBL document CHEMBL2069191, “Antitrypanosomal and antioxidant properties of 4-hydroxycoumarins derivatives” (2012).
